In ChEMBL document CHEMBL3351450 (Bioorg Med Chem, 2014):

What was measured:
[1] = Metabolic stability in human liver S9 fraction assessed as compound remaining at 1 uM after 5 mins by LC-MS/MS analysis; format: ADME, subcellular; settings: read-out: Stability
[2] = Metabolic stability in human liver S9 fraction assessed as compound remaining at 1 uM after 15 mins by LC-MS/MS analysis; format: ADME, subcellular; settings: read-out: Stability
Liver = experiment: Intrinsic clearance in human liver S9 fraction; format: ADME, subcellular
[3] = Cmax in Sprague-Dawley rat at 30 mg/kg, po; format: ADME, organism-based; parameters: dose 30 mg/kg, route oral; settings: in vivo
Summary of the method: (§1)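 Male SD rats, 3 per route. Oral dose given by gavage as a suspension in 0.5% Tween 80 (w/v). IV dose given via the femoral vein in DMSO/PEG-400/saline (5:65:30). Tail-vein blood drawn over 24 h and centrifuged to plasma. Parent and metabolite measured by LC–MS/MS.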

[4] = Cmax in Sprague-Dawley rat at 3 mg/kg, iv; format: ADME, organism-based; parameters: dose 3 mg/kg, route intravenous; settings: in vivo; summary of the method: as §1
[5] = Tmax in Sprague-Dawley rat at 30 mg/kg, po; format: ADME, organism-based; parameters: dose 30 mg/kg, route oral; settings: in vivo
Summary of the method: (§2)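 Male SD rats, three per route. Oral gavage of a suspension in 0.5% Tween 80 (30 mg/kg). IV via femoral vein in DMSO/PEG-400/saline 5:65:30 (3 mg/kg). Tail-vein blood sampled over 24 h. Plasma stored at -20 °C and analysed by LC–MS/MS for parent and metabolite. Values reported as mean ± SD of three rats.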

[6] = Tmax in Sprague-Dawley rat at 3 mg/kg, iv; format: ADME, organism-based; parameters: dose 3 mg/kg, route intravenous; settings: in vivo; summary of the method: as §2
[7] = Half life in Sprague-Dawley rat at 30 mg/kg, po; format: ADME, organism-based; parameters: dose 30 mg/kg, route oral; settings: in vivo; summary of the method: as §1
[8] = Half life in Sprague-Dawley rat at 3 mg/kg, iv; format: ADME, organism-based; parameters: dose 3 mg/kg, route intravenous; settings: in vivo; summary of the method: as §1
[9] = AUC (0 to infinity) in Sprague-Dawley rat at 30 mg/kg, po; format: ADME, organism-based; parameters: time infinity, dose 30 mg/kg, route oral; settings: plasma; summary of the method: as §1
[10] = AUC (0 to infinity) in Sprague-Dawley rat at 3 mg/kg, iv; format: ADME, organism-based; parameters: dose 3 mg/kg, route intravenous, time infinity; settings: plasma; summary of the method: as §1
[11] = Oral bioavailability in Sprague-Dawley rat at 30 mg/kg; format: ADME, organism-based; settings: in vivo; summary of the method: as §2

| remaining at 5 min, 1 µM [1] | remaining at 0.25 h, 1 µM [2] | CLint (Liver) | SMILES | other results |
| --- | --- | --- | --- | --- |
| 81.5% | 50.3% | 81.8 µL/min/mg | Fc1ccc(-c2n[nH]c(CCCc3ccccc3)c2-c2ccncc2)cc1 | – |
| 90.4% | 86.2% | 40.6 µL/min/mg | O=C(Cc1ccccc1)Nc1[nH]nc(-c2ccc(F)cc2)c1-c1ccncc1 | – |
| 84.4% | 65% | 68.1 µL/min/mg | Cn1nc(NC(=O)Cc2ccccc2)c(-c2ccncc2)c1-c1ccc(F)cc1 | – |
| 92.4% | 82.5% | 31.6 µL/min/mg | CC(=O)Nc1onc(-c2ccc(F)cc2)c1-c1ccncc1 | – |
| 39.6% | 10.9% | – | O=C(Nc1onc(-c2ccc(F)cc2)c1-c1ccncc1)c1ccccc1 | – |
| 79.7% | 64.3% | 91 µL/min/mg | O=C(Cc1ccccc1)Nc1onc(-c2ccc(F)cc2)c1-c1ccncc1 | – |
| 32.1% | 27.9% | 455 µL/min/mg | O=C(CCc1ccccc1)Nc1onc(-c2ccc(F)cc2)c1-c1ccncc1 | – |
| 50.7% | 28.5% | 272 µL/min/mg | O=C(CCCc1ccccc1)Nc1onc(-c2ccc(F)cc2)c1-c1ccncc1 | – |
| – | – | – | Nc1onc(-c2ccc(F)cc2)c1-c1ccncn1 | Cmax [3]: 136 ng/mL; Cmax [4]: 744 ng/mL; Tmax [5]: 3.33 h; Tmax [6]: 30 min; half-life [7]: 58.8 min; half-life [8]: 25.7 min; AUC(0-inf) [9]: 760 ng·h/mL; AUC(0-inf) [10]: 924 ng·h/mL |
| 5.6% | – | – | O=C(Cc1ccccc1)Nc1onc(-c2ccc(F)cc2)c1-c1ccncn1 | – |
| 10% | – | – | O=C(Cc1ccccc1F)Nc1onc(-c2ccc(F)cc2)c1-c1ccncn1 | – |
| 5.8% | – | – | O=C(Cc1ccccc1Cl)Nc1onc(-c2ccc(F)cc2)c1-c1ccncn1 | – |
| 16.1% | – | – | O=C(Cc1c(F)cccc1Cl)Nc1onc(-c2ccc(F)cc2)c1-c1ccncn1 | Cmax [3]: 0.88 ng/mL; Cmax [4]: 363 ng/mL; Tmax [5]: 3.33 h; Tmax [6]: 4.8 min; half-life [7]: 1120 min; half-life [8]: 28.4 min; AUC(0-inf) [9]: 23.7 ng·h/mL; AUC(0-inf) [10]: 505 ng·h/mL; bioavailability [11]: < 1% |
| 53.9% | – | – | Cc1ccc(C)c(CC(=O)Nc2onc(-c3ccc(F)cc3)c2-c2ccncn2)c1 | – |
| 96.6% | – | – | O=C(Cc1ccccc1Cl)Nc1onc(-c2ccc(Cl)cc2)c1-c1ccncn1 | – |
| 20.4% | – | – | O=C(Cc1ccccc1Cl)Nc1onc(-c2ccc(F)cc2F)c1-c1ccncn1 | – |
| 21.2% | – | – | Cc1cccc(-c2noc(NC(=O)Cc3ccccc3Cl)c2-c2ccncn2)c1 | – |
| 52.6% | – | – | Cc1cc(-c2noc(NC(=O)Cc3ccccc3C)c2-c2ccncn2)ccc1F | – |
